ChEMBL document CHEMBL1151231, “Antitumor agents. 233. Lantalucratins A-F, new cytotoxic naphthoquinones from Lantana involucrata” (J Nat Prod, 2004)
Active and inactive are the calls of the source. The calls are words filed in the database; no cut-off is given here.

Experiments:
KB [1] = test: Cytotoxicity against human KB cells after 3 days by SRB assay; type: functional, cell-based; conditions: 72 h
In short: (§1)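 Freshly trypsinized cells were seeded at 1500-7500 cells per well with test compound added from DMSO-diluted stock and cultured for 3 days. Attached cells were fixed with cold 50% trichloroacetic acid, stained with 0.4% sulforhodamine B, and the bound dye was solubilized and read at 562 nm. IC50 is the concentration giving a 50% drop in absorbance, or growth, relative to untreated cells.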

[2] = Cytotoxicity against vincristine-resistant human KBVIN cells after 3 days by SRB assay; type: functional, cell-based; conditions: 72 h; in short: as §1
KB [3] = test: Cytotoxicity against etoposide-resistant human KB cells after 3 days by SRB assay; type: functional, cell-based; conditions: 72 h; in short: as §1
KB [4] = test: Cytotoxicity against camptothecin-resistant human KB cells after 3 days by SRB assay; type: functional, cell-based; conditions: 72 h; in short: as §1
A549 [5] = test: Cytotoxicity against human A549 cells after 3 days by SRB assay; type: functional, cell-based; conditions: A549, 72 h; in short: as §1
1A9 [6] = test: Cytotoxicity against human 1A9 cells after 3 days by SRB assay; type: functional, cell-based; conditions: 1A9, 72 h; in short: as §1
1A9 [7] = test: Cytotoxicity against paclitaxel-resistant human 1A9 cells after 3 days by SRB assay; type: functional, cell-based; conditions: 1A9, 72 h; in short: as §1
HOS [8] = test: Cytotoxicity against human HOS cells after 3 days by SRB assay; type: functional, cell-based; conditions: 72 h; in short: as §1
MCF7 [9] = test: Cytotoxicity against human MCF7 cells after 3 days by SRB assay; type: functional, cell-based; conditions: MCF7, 72 h; in short: as §1
[10] = Cytotoxicity against human U87MG cells after 3 days by SRB assay; type: functional, cell-based, U-87MG ATCC; conditions: U-87 MG, 72 h; in short: as §1
CAKI-1 [11] = test: Cytotoxicity against human Caki1 cells after 3 days by SRB assay; type: functional, cell-based; conditions: CAKI-1, 72 h; in short: as §1
CAKI-1 [12] = test: Cytotoxicity against human Caki1 cells at 10 uM after 3 days by SRB assay; type: functional; conditions: for inhibition at 10 µM: CAKI-1, 72 h
KB [13] = test: Cytotoxicity against human KB cells at 10 uM after 3 days by SRB assay; type: functional
KB [14] = test: Cytotoxicity against vincristine-resistant human KBVIN cells at 10 uM after 3 days by SRB assay; type: functional
KB [15] = test: Cytotoxicity against etoposide-resistant human KB cells at 10 uM after 3 days by SRB assay; type: functional
KB [16] = test: Cytotoxicity against camptothecin-resistant human KB cells at 10 uM after 3 days by SRB assay; type: functional, cell-based
A549 [17] = test: Cytotoxicity against human A549 cells at 10 uM after 3 days by SRB assay; type: functional
1A9 [18] = test: Cytotoxicity against human 1A9 cells at 10 uM after 3 days by SRB assay; type: functional, cell-based
MCF7 [19] = test: Cytotoxicity against human MCF7 cells at 10 uM after 3 days by SRB assay; type: functional; conditions: MCF7, 72 h
1A9 [20] = test: Cytotoxicity against paclitaxel-resistant human 1A9 cells at 10 uM after 3 days by SRB assay; type: functional; conditions: for inhibition at 10 µM: 1A9, 72 h
HOS [21] = test: Cytotoxicity against human HOS cells at 10 uM after 3 days by SRB assay; type: functional, cell-based
[22] = (§2) Cytotoxicity against human U87MG cells at 10 uM after 3 days by SRB assay; type: functional, U-87MG ATCC; conditions: U-87 MG, 72 h
U-87MG ATCC = test: as §2; type: functional

Compound	IC50 (KB [1]) [µM]	IC50 [2] [µM]	IC50 (KB [3]) [µM]	IC50 (KB [4]) [µM]	IC50 (A549 [5]) [µM]	IC50 (1A9 [6]) [µM]	IC50 (1A9 [7]) [µM]	IC50 (HOS [8]) [µM]	IC50 (MCF7 [9]) [µM]	IC50 [10] [µM]	IC50 (CAKI-1 [11]) [µM]	inhibition at 10 µM (CAKI-1 [12]) [%]	Activity (KB [13])	Activity (KB [14])	Activity (KB [15])	Activity (KB [16])	other results
C=C(C)C1CC2=C(O1)c1ccc(O)cc1C(=O)C2=O (configuration not stated) [LANTALUCRATIN C]	6.9	6.3	5.8	5.2	6	9.4	6.5	4.7	4.9	7.3	–	–	–	–	–	–	–
C=C(C)C1CC2=C(O1)c1cccc(O)c1C(=O)C2=O (configuration not stated) [LANTALUCRATIN B]	2.3	2.4	2.1	1	1.8	1.5	2.1	2.5	1	1.9	> 5	16	–	–	–	–	–
C=C(C)C1CC2=C(O1)c1ccccc1C(=O)C2=O (configuration not stated)	3	3.9	3	2.2	2.7	2.1	2.3	4	1.2	3.4	9.6	–	–	–	–	–	–
C=C(C)C(O)CC1=C(OC)C(=O)c2c(OC)cccc2C1=O (configuration not stated) [LANTALUCRATIN D]	–	–	–	–	> 10	–	> 10	–	> 10	> 10	–	–	inactive	inactive	inactive	inactive	inhibition at 10 µM (A549 [17]; A549, 72 h): 7%; Activity (1A9 [18]): inactive; inhibition at 10 µM (MCF7 [19]): 20%; inhibition at 10 µM (1A9 [20]): 14%; Activity (CAKI-1 [12]): inactive; Activity (HOS [21]): inactive; inhibition at 10 µM [22]: 8%
C=C(C)C1CC2=C(O1)C(=O)c1ccccc1C2=O (stereo not drawn) [DEHYDROISO-ALPHA-LAPACHONE]	4.1	5.7	3.5	3.2	6.4	2.6	2.8	3.6	1.2	2.6	> 10	26	–	–	–	–	–
C=C(C)C(O)CC1=C(OC)C(=O)c2cc(OC)c(O)c(O)c2C1=O (configuration not stated) [LANTALUCRATIN F]	–	–	–	–	–	–	–	–	> 10	–	> 10	13	inactive	inactive	inactive	inactive	Activity (A549 [17]): inactive; Activity (1A9 [18]): inactive; inhibition at 10 µM (MCF7 [19]): 9%; Activity (1A9 [20]): inactive; Activity (HOS [21]): inactive; Activity (U-87MG ATCC): inactive
C=C(C)C(O)CC1=C(OC)C(=O)c2c(OC)ccc(O)c2C1=O (configuration not stated) [LANTALUCRATIN E]	–	–	–	–	8.7	1.3	2.5	8.7	5.5	7	> 10	8	inactive	inactive	inactive	inactive	–
CC1(C)CCC2=C(O1)c1ccccc1C(=O)C2=O [LAPACHONE]	1.2	2.2	1.8	1	1.5	0.8	0.8	1.4	0.8	2	> 5	42	–	–	–	–	–
C=C(C)C1CC2=C(O1)c1cccc(OC)c1C(=O)C2=O (configuration not stated) [LANTALUCRATIN A]	> 5	> 5	> 5	2.1	3.3	3.9	> 5	4.8	1.6	4.7	–	–	–	–	–	–	inhibition at 10 µM (KB [13]; 72 h): 46%; inhibition at 10 µM (KB [14]; 72 h): 17%; inhibition at 10 µM (KB [15]; 72 h): 43%; inhibition at 10 µM (1A9 [20]): 45%; Activity (CAKI-1 [12]): inactive
